Measured values as given in ChEMBL document CHEMBL1129958, “Synthesis and antiviral activity of certain 5'-modified analogs of 2,5,6-trichloro-1-(beta-D-ribofuranosyl)benzimidazole” (J Med Chem, 1997).

How the values were obtained:
L1210 [1] = assay: Effect of initial screen concentration of 100 uM on the growth of L1210 Murine Leukemia cells; format: functional, Mus musculus
Outline: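 L1210 mouse leukemia cells in RPMI 1640 with 10% heat-inactivated horse serum, 2000 cells/well. Compound added the next day and incubated 3 days. Growth read by MTS tetrazolium reduction optical density as percent of control. Screen at 100 µM, or the solubility limit; value is the mean of two or three experiments.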

Human betaherpesvirus 5 [2] = assay: Antiviral activity was determined against Towne strain of HCMV by Plaque and yield reduction test; format: functional
Human betaherpesvirus 5 [3] = assay: In vitro antiviral activity against HCMV (Towne strain) in HFF (human fibroblast) cells.; format: functional, organism-based; conditions: Human betaherpesvirus 5, HFF
Outline: (§1)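 HFF monolayers in 24-well dishes infected with about 100 PFU HCMV/cm2 of cell sheet. After adsorption, compound in growth medium added to duplicate wells at four to eight concentrations. Incubated 7 days at 37 °C, fixed and stained with crystal violet, microscopic plaques counted. Percent plaque reduction against no-drug wells regressed on log concentration to give IC50.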

HFF = assay: Visual cytotoxicity was scored on Human foreskin fibroblasts (HFF cells) at the time of plaque enumeration.; format: functional, cell-based
Outline: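 Stationary HFF cells from the plaque assays, not affected by virus, inspected microscopically for cytotoxicity at the time of plaque counting.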

L1210 [4] = assay: concentration required to decrease the cell density in the treated cultures to one-half of the control was measured on L1210 murine Leukemia cells (in vitro); format: functional, cell-based; conditions: Mus musculus
Outline: (§2)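 L1210 cells, 2000/well, given compound the day after plating and incubated 3 days; cell density read by MTS reduction. Concentration–response in two independent experiments. IC50 is the concentration that halves cell density relative to control, averaged over the two experiments.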

Human alphaherpesvirus 1 [5] = assay: In vitro antiviral activity against HSV-1 virus in BSC-1 (monkey kidney) cells.; format: functional, organism-based; conditions: Human alphaherpesvirus 1, BSC-1
Outline: (§3)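 BSC-1 cells, 10 000/well in MEM(E) with 10% calf serum, incubated overnight at 37 °C. Drug added in quadruplicate together with HSV-1 KOS at 100 PFU/well and incubated 3 days. Read-out by ELISA with HRP-conjugated rabbit anti-HSV-1 and TMB substrate, absorbance at 450 and 570 nm. Percent absorbance reduction against virus-only wells regressed on log concentration for IC50.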

KB = assay: In vitro inhibition of KB (human carcinoma) cell growth.; format: functional, cell-based
Outline: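 KB cells, 3000–5000/well, incubated overnight at 37 °C. Compound added in quadruplicate at six to eight concentrations for 48 h (about two population doublings). Cells fixed in 95% ethanol, stained with 0.1% crystal violet, dye eluted with acidified ethanol and read at 570 nm. IC50 from regression against log concentration.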

Human betaherpesvirus 5 [6] = assay: In vitro reduction in yield of Towne strain of HCMV in HFF (human fibroblast) cells.; format: functional; conditions: Human betaherpesvirus 5, HFF
Outline: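 HFF in 96-well plates infected with HCMV Towne at MOI 0.5-1 PFU/cell. After adsorption, compound given in duplicate, serially diluted 1:3 from 100 to 0.14 µM. After 7 days at 37 °C, one freeze-thaw cycle, then progeny titred by 1:3 serial dilution on fresh HFF monolayers with plaque counts. IC90 taken from regression of percent inhibition against log concentration.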

L1210 [7] = assay: Effect of initial screen concentration of 10 uM on the growth of L1210 Murine Leukemia cells
L1210 [8] = assay: concentration required to decrease the cell density in the treated cultures to one-half of the control was measured on L1210 murine Leukemia cells (in vitro); c=No significant growth inhibition observed atthe initial screen concentration; format: functional, cell-based, Mus musculus
L1210 [9] = assay: concentration required to decrease the cell density in the treated cultures to one-half of the control was measured on L1210 murine Leukemia cells (in vitro) (The highest concentration tested); format: functional, cell-based; conditions: Mus musculus; outline: as §2
L1210 [10] = assay: Effect of initial screen concentration of 1 uM on the growth of L1210 Murine Leukemia cells
Human alphaherpesvirus 1 [11] = assay: Antiviral activity was determined against Herpes simplex virus-1 by ELISA test (IC50 not reached at the noted concentration tested); format: functional, organism-based; outline: as §3
Human betaherpesvirus 5 [12] = assay: Antiviral activity was determined against AD169 strain of HCMV by Plaque and yield reduction test; format: functional, organism-based; outline: as §1
Human betaherpesvirus 5 [13] = assay: Antiviral activity was determined against Towne strain of HCMV by Plaque and yield reduction test (Averaged results from duplicate or triplicate experiments); format: functional

Row | Compound | Control (L1210 [1]) [%] | IC90 (Human betaherpesvirus 5 [2]) [µM] | IC50 (Human betaherpesvirus 5 [3]) [µM] | IC50 (HFF) [µM] | IC50 (L1210 [4]) [µM] | IC50 (Human alphaherpesvirus 1 [5]) [µM] | IC50 (KB) [µM] | IC90 (Human betaherpesvirus 5 [6]) [µM] | Control (L1210 [7]) [%] | IC50 (L1210 [8]) | IC50 (L1210 [9]) [µM] | Control (L1210 [10]) [%] | IC50 (Human alphaherpesvirus 1 [11]) [µM] | IC50 (Human betaherpesvirus 5 [12]) [µM] | IC90 (Human betaherpesvirus 5 [13]) [µM]
1 | [N-]=[N+]=NC[C@H]1OC(n2c(Cl)nc3cc(Cl)c(Cl)cc32)[C@H](O)[C@@H]1O (some centres undefined) | 29 | 0.6 | 1.5 | 32 | 80 | > 100 | 70 |  |  |  |  |  |  |  | 
2 | COC[C@H]1OC(n2c(Cl)nc3cc(Cl)c(Cl)cc32)[C@H](O)[C@@H]1O (some centres undefined) | 4 |  | 3 | 32 | 60 | > 100 | 90 | 2 |  |  |  |  |  |  | 
3 | CCCCOC[C@H]1O[C@@H](n2c(Cl)nc3cc(Cl)c(Cl)cc32)[C@H](OC(C)=O)[C@@H]1OC(C)=O |  |  | 21 | 66 |  | > 100 | > 100 |  | 92 | No significant growth |  |  |  |  | 
4 | CCOC[C@H]1O[C@@H](n2c(Cl)nc3cc(Cl)c(Cl)cc32)[C@H](OC(C)=O)[C@@H]1OC(C)=O |  |  | 4.3 | 33 |  | > 100 | 60 |  | 83 |  | > 10 |  |  |  | 
5 | O[C@@H]1[C@@H](CF)OC(n2c(Cl)nc3cc(Cl)c(Cl)cc32)[C@@H]1O (some centres undefined) | 81 |  | 0.5 | 32 | > 100 | > 100 | > 100 | 0.22 |  |  |  |  |  |  | 
6 | O[C@@H]1[C@@H](CBr)OC(n2c(Cl)nc3cc(Cl)c(Cl)cc32)[C@@H]1O (some centres undefined) | 54 |  | 1.5 | 32 | 100 | > 100 | 90 | 0.5 |  |  |  |  |  |  | 
7 | CSC[C@H]1OC(n2c(Cl)nc3cc(Cl)c(Cl)cc32)[C@H](O)[C@@H]1O (some centres undefined) | 73 |  | 4.5 | 32 | > 100 | > 100 | > 100 |  |  |  |  |  |  |  | 
8 | CC1(C)OC2C(CCl)OC(n3c(Cl)nc4cc(Cl)c(Cl)cc43)C2O1 (centres undefined) |  |  | 14 | 32 |  | > 100 | 100 |  |  |  |  |  |  |  | 
9 | CC(=O)OC1C(CI)OC(n2c(Cl)nc3cc(Cl)c(Cl)cc32)C1OC(C)=O (centres undefined) |  |  | 2.7 | 32 |  | > 100 | 60 |  |  |  |  |  |  |  | 
10 | Nc1nc2c(ncn2COC(CO)CO)c(=O)[nH]1 [GANCICLOVIR] |  |  | 7.4 | > 100 |  | 3.5 | > 100 | 1.6 |  |  |  |  |  |  | 
11 | CC1(C)OC2C(CN=[N+]=[N-])OC(n3c(Cl)nc4cc(Cl)c(Cl)cc43)C2O1 (centres undefined) |  |  | 11 | 32 |  |  |  |  |  |  |  |  |  |  | 
12 | CCCCOC[C@H]1OC(n2c(Cl)nc3cc(Cl)c(Cl)cc32)[C@H](O)[C@@H]1O (some centres undefined) | 64 |  | 14.2 | 32 | > 100 | > 100 | 60 |  |  |  |  |  |  |  | 
13 | COC[C@H]1O[C@@H](n2c(Cl)nc3cc(Cl)c(Cl)cc32)[C@H](OC(C)=O)[C@@H]1OC(C)=O |  |  | 2.8 | 26 |  |  | 80 |  |  | No significant growth |  | 95 | > 100 |  | 
14 | OC[C@H]1O[C@@H](n2c(Cl)nc3cc(Cl)c(Cl)cc32)[C@H](O)[C@@H]1O | 76 |  | 2.8 |  | > 100 | 102 |  | 1.3 |  |  |  |  |  |  | 
15 | O[C@@H]1[C@@H](CI)OC(n2c(Cl)nc3cc(Cl)c(Cl)cc32)[C@@H]1O (some centres undefined) |  |  | 3.2 | 32 |  | > 100 |  |  |  |  |  |  |  | 2.9 | 
16 | CC(=O)OC1C(CBr)OC(n2c(Cl)nc3cc(Cl)c(Cl)cc32)C1OC(C)=O (centres undefined) | 94 |  | 2.7 | 32 |  | > 100 | 60 |  |  | No significant growth |  |  |  |  | 
17 | CCOC[C@H]1OC(n2c(Cl)nc3cc(Cl)c(Cl)cc32)[C@H](O)[C@@H]1O (some centres undefined) | 9 |  | 4.6 | 26 | 59 | > 100 | 80 |  |  |  |  |  |  |  | 
18 | CC(=O)OC1C(CCl)OC(n2c(Cl)nc3cc(Cl)c(Cl)cc32)C1OC(C)=O (centres undefined) |  |  | 1.4 | 32 |  | > 100 | 90 | 0.31 | 96 | No significant growth |  |  |  |  | 
19 | CC(=O)OC1C(CN=[N+]=[N-])OC(n2c(Cl)nc3cc(Cl)c(Cl)cc32)C1OC(C)=O (centres undefined) |  |  | 1.5 | 32 |  | > 100 | 70 |  | 110 | No significant growth |  |  |  |  | 
20 | CSCC1OC(n2c(Cl)nc3cc(Cl)c(Cl)cc32)C(OC(C)=O)C1OC(C)=O (centres undefined) |  |  | 4.8 | 32 |  | > 100 |  |  |  |  |  |  |  |  | 
21 | O[C@@H]1[C@@H](CCl)OC(n2c(Cl)nc3cc(Cl)c(Cl)cc32)[C@@H]1O (some centres undefined) | 73 |  | 1 | 32 | > 100 | > 100 | 90 |  |  |  |  |  |  |  | 0.52
22 | CC(=O)OC1C(CF)OC(n2c(Cl)nc3cc(Cl)c(Cl)cc32)C1OC(C)=O (centres undefined) |  |  | 0.6 | 32 |  | > 100 | 100 | 0.19 | 122 | No significant growth |  |  |  |  | 
